Laboratory results: ChEMBL document CHEMBL1141626, “Thiosemicarbazones active against Clostridium difficile” (2008)
Values after ≈ are worked out from the molar mass of the structure shown.

Legend:
Format in all cases: functional
Staphylococcus aureus [1] = assay: Antimicrobial activity against Staphylococcus aureus K1 after 24 hrs
Method in brief: (§1)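 MIC by dilution in nutrient broth. Anaerobic organisms were incubated in an anaerobic cabinet. Controls were the same organisms incubated without test compound.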

Clostridioides difficile [2] = assay: Antimicrobial activity against Clostridium difficile Z158 after 48 hrs
Method in brief: (§2)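 Anaerobes incubated in an anaerobic cabinet for broth MIC determination. Drug-free incubations of the same organisms served as controls. Value is the minimum inhibitory concentration.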

Clostridioides difficile [3] = assay: Antimicrobial activity against Clostridium difficile O27 after 48 hrs; method in brief: as §2
Staphylococcus aureus [4] = assay: Antimicrobial activity against methicillin-resistant Staphylococcus aureus D1 after 24 hrs; method in brief: as §1
Clostridioides difficile [5] = assay: Antimicrobial activity against Clostridium difficile Z162 after 48 hrs; method in brief: as §2
Clostridioides difficile [6] = assay: Antimicrobial activity against Clostridium difficile NCTC 11204 after 48 hrs; conditions: NCTC 11204, 48 h; method in brief: as §2
[7] = tested on: Staphylococcus epidermidis; assay: Antimicrobial activity against Staphylococcus epidermidis RP62A after 24 hrs; method in brief: as §1
Clostridioides difficile [8] = assay: Antimicrobial activity against Clostridium difficile Z159 after 48 hrs; method in brief: as §2
Staphylococcus aureus [9] = assay: Antimicrobial activity against Staphylococcus aureus H1 after 24 hrs; method in brief: as §1
Clostridioides difficile [10] = assay: Antimicrobial activity against Clostridium difficile Z177 after 48 hrs; method in brief: as §2
Clostridioides difficile [11] = assay: Antimicrobial activity against Clostridium difficile Z169 after 48 hrs; method in brief: as §2
Clostridioides difficile [12] = assay: Antimicrobial activity against Clostridium difficile Z161 after 48 hrs; method in brief: as §2
Staphylococcus aureus [13] = assay: Antimicrobial activity against Staphylococcus aureus V1 after 24 hrs; method in brief: as §1
Clostridioides difficile [14] = assay: Antimicrobial activity against Clostridium difficile Z179 after 48 hrs; method in brief: as §2
Clostridioides difficile [15] = assay: Antimicrobial activity against Clostridium difficile Z171 after 48 hrs; method in brief: as §2
Clostridioides difficile [16] = assay: Antimicrobial activity against Clostridium difficile Z173 after 48 hrs; method in brief: as §2
[17] = tested on: Staphylococcus epidermidis; assay: Antimicrobial activity against Staphylococcus epidermidis 10 after 24 hrs; method in brief: as §1
Acinetobacter sp. [18] = assay: Antimicrobial activity against Acinetobacter sp.5
Staphylococcus aureus [19] = assay: Antimicrobial activity against methicillin-sensitive Staphylococcus aureus A3 after 24 hrs; method in brief: as §1
Acinetobacter sp. [20] = assay: Antimicrobial activity against Acinetobacter sp.2
Clostridioides difficile [21] = assay: Antimicrobial activity against Clostridium difficile Z387 after 48 hrs; method in brief: as §2
Acinetobacter sp. [22] = assay: Antimicrobial activity against Acinetobacter sp.1
Staphylococcus aureus [23] = assay: Antimicrobial activity against Staphylococcus aureus ATCC 6538 after 24 hrs; conditions: ATCC 6538, 24 h; method in brief: as §1
Clostridioides difficile [24] = assay: Antimicrobial activity against Clostridium difficile Z1591 after 48 hrs; method in brief: as §2
Clostridioides difficile [25] = assay: Antimicrobial activity against Clostridium difficile Z167 after 48 hrs; method in brief: as §2
[26] = tested on: Staphylococcus epidermidis; assay: Antimicrobial activity against Staphylococcus epidermidis 3 after 24 hrs; method in brief: as §1
Clostridioides difficile [27] = assay: Antimicrobial activity against Clostridium difficile Z16 after 48 hrs; method in brief: as §2
Clostridioides difficile [28] = assay: Antimicrobial activity against Clostridium difficile Z1568 after 48 hrs; method in brief: as §2
Candida albicans [29] = assay: Antimicrobial activity against Candida albicans 1013781
Staphylococcus aureus [30] = assay: Antimicrobial activity against methicillin-resistant Staphylococcus aureus E1 after 24 hrs; method in brief: as §1
Staphylococcus aureus [31] = assay: Antimicrobial activity against methicillin-resistant Staphylococcus aureus A1 after 24 hrs; method in brief: as §1
Cutibacterium acnes = assay: Antimicrobial activity against Propionibacterium acnes C5 after 48 hrs; method in brief: as §1
Clostridioides difficile [32] = assay: Antimicrobial activity against Clostridium difficile Z166 after 48 hrs; method in brief: as §2
Clostridioides difficile [33] = assay: Antimicrobial activity against Clostridium difficile Z1579 after 48 hrs; method in brief: as §2
Clostridioides difficile [34] = assay: Antimicrobial activity against Clostridium difficile Z229 after 48 hrs; method in brief: as §2
Candida albicans [35] = assay: Antimicrobial activity against Candida albicans 1012155
Candida albicans [36] = assay: Antimicrobial activity against Candida albicans 1015391
Acinetobacter sp. [37] = assay: Antimicrobial activity against Acinetobacter sp.4
Clostridioides difficile [38] = assay: Antimicrobial activity against Clostridium difficile Z176 after 48 hrs; method in brief: as §2

Question: How did the MIC (Staphylococcus aureus [1]) turn out when `CCNC(=S)N/N=C/C=C/c1ccc([N+](=O)[O-])o1` was run?
Answer: 4 µg/mL (≈ 14.9 µM)

Question: What about the MIC (Clostridioides difficile [2]) of the same molecule?
Answer: 2 µg/mL (≈ 7.45 µM)

Question: What about the MIC (Clostridioides difficile [3]) of the same molecule?
Answer: 8 µg/mL (≈ 29.8 µM)

Question: And the MIC (Staphylococcus aureus [4])?
Answer: 4 µg/mL (≈ 14.9 µM)

Question: What about the MIC (Clostridioides difficile [5]) of the same molecule?
Answer: 0.125 µg/mL (≈ 0.466 µM)

Question: What about the MIC (Clostridioides difficile [6]) of the same molecule?
Answer: 4 µg/mL (≈ 14.9 µM)

Question: What about the MIC [7] of the same molecule?
Answer: 4 µg/mL (≈ 14.9 µM)

Question: And the MIC (Clostridioides difficile [8])?
Answer: 8 µg/mL (≈ 29.8 µM)

Question: And the MIC (Staphylococcus aureus [9])?
Answer: 16 µg/mL (≈ 59.6 µM)

Question: What about the MIC (Clostridioides difficile [10]) of the same molecule?
Answer: 2 µg/mL (≈ 7.45 µM)

Question: And the MIC (Clostridioides difficile [11])?
Answer: 2 µg/mL (≈ 7.45 µM)

Question: What about the MIC (Clostridioides difficile [12]) of the same molecule?
Answer: 0.5 µg/mL (≈ 1.86 µM)

Question: What about the MIC (Staphylococcus aureus [13]) of the same molecule?
Answer: 2 µg/mL (≈ 7.45 µM)

Question: What about the MIC (Clostridioides difficile [14]) of the same molecule?
Answer: 2 µg/mL (≈ 7.45 µM)

Question: And the MIC (Clostridioides difficile [15])?
Answer: 2 µg/mL (≈ 7.45 µM)

Question: What about the MIC (Clostridioides difficile [16]) of the same molecule?
Answer: 8 µg/mL (≈ 29.8 µM)

Question: And the MIC [17]?
Answer: 4 µg/mL (≈ 14.9 µM)

Question: And the MIC (Acinetobacter sp. [18])?
Answer: 128 µg/mL (≈ 477 µM)

Question: And the MIC (Staphylococcus aureus [19])?
Answer: 4 µg/mL (≈ 14.9 µM)

Question: What about the MIC (Acinetobacter sp. [20]) of the same molecule?
Answer: 128 µg/mL (≈ 477 µM)

Question: What about the MIC (Clostridioides difficile [21]) of the same molecule?
Answer: 16 µg/mL (≈ 59.6 µM)

Question: What about the MIC (Acinetobacter sp. [22]) of the same molecule?
Answer: 128 µg/mL (≈ 477 µM)

Question: And the MIC (Staphylococcus aureus [23])?
Answer: 4 µg/mL (≈ 14.9 µM)

Question: What about the MIC (Clostridioides difficile [24]) of the same molecule?
Answer: 1 µg/mL (≈ 3.73 µM)

Question: And the MIC (Clostridioides difficile [25])?
Answer: 2 µg/mL (≈ 7.45 µM)

Question: What about the MIC [26] of the same molecule?
Answer: 2 µg/mL (≈ 7.45 µM)

Question: What about the MIC (Clostridioides difficile [27]) of the same molecule?
Answer: 8 µg/mL (≈ 29.8 µM)

Question: What about the MIC (Clostridioides difficile [28]) of the same molecule?
Answer: 1 µg/mL (≈ 3.73 µM)

Question: What about the MIC (Candida albicans [29]) of the same molecule?
Answer: 128 µg/mL (≈ 477 µM)

Question: And the MIC (Staphylococcus aureus [30])?
Answer: 4 µg/mL (≈ 14.9 µM)

Question: What about the MIC (Staphylococcus aureus [31]) of the same molecule?
Answer: 2 µg/mL (≈ 7.45 µM)

Question: What about the MIC (Cutibacterium acnes) of the same molecule?
Answer: 32 µg/mL (≈ 119 µM)

Question: And the MIC (Clostridioides difficile [32])?
Answer: 2 µg/mL (≈ 7.45 µM)

Question: And the MIC (Clostridioides difficile [33])?
Answer: 2 µg/mL (≈ 7.45 µM)

Question: What about the MIC (Clostridioides difficile [34]) of the same molecule?
Answer: 4 µg/mL (≈ 14.9 µM)

Question: And the MIC (Candida albicans [35])?
Answer: 128 µg/mL (≈ 477 µM)

Question: And the MIC (Candida albicans [36])?
Answer: 128 µg/mL (≈ 477 µM)

Question: What about the MIC (Acinetobacter sp. [37]) of the same molecule?
Answer: 128 µg/mL (≈ 477 µM)

Question: And the MIC (Clostridioides difficile [38])?
Answer: 2 µg/mL (≈ 7.45 µM)
